Assay results from PubChem BioAssay AID588558 (Sanford-Burnham Center for Chemical Genomics, 2011).
Calls of active or inactive are those of the source.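 How the source made its calls: active means mean IC50 of 20 µM or lower in the 24 hour cytotoxicity test; inactive means the rest.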

tested on: CHO-XBP1 cytotoxicity, ATPlite luminescence, 24 h; assay: CHO-XBP1 cell viability loss – 24 h exposure, ATPlite luminescence, cytotoxicity control for UPR apoptotic arm activator project, SAR follow-up (AID 588558)
Method in brief: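 System: CHO-XBP1 cells (Chinese hamster ovary XBP1 reporter line); Input: 1000 CHO-XBP1 cells per well; Buffer or medium: F12 with 10% FBS; Compound: dose series, DMSO ≤1%; Incubation: 24 h compound exposure at 37 °C; Detection: ATPLite 1-Step luminescence; Controls: tunicamycin 10 µg/mL positive control.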

How did the IC50 turn out when O=C(Nc1ccc(S(=O)(=O)N2CCCCC2)cc1)c1ccc([N+](=O)[O-])o1 was run?
The IC50 was > 80 µM (inactive).

For CC1CN(S(=O)(=O)c2ccc(NC(=O)c3ccc([N+](=O)[O-])o3)cc2)CC(C)O1 (stereo not given), which IC50 is on record?
Its IC50 is 34.9 µM (inactive).

How did the IC50 turn out when O=C(Nc1ccc(S(=O)(=O)N2CCC(F)CC2)cc1)c1ccc([N+](=O)[O-])o1 was run?
The IC50 was 24.7 µM (inactive).

For O=C(Nc1nc2cc(F)c(F)cc2s1)c1ccccn1, which IC50 is on record?
The IC50 was 1.81 µM.

How did the IC50 turn out when O=C(Nc1nc2c(F)cccc2s1)c1ccccn1 was run?
The IC50 was 1.42 µM.

For O=C(Nc1ccc(S(=O)(=O)N2CCC3(CCCCC3)CC2)cc1)c1ccc([N+](=O)[O-])o1, which IC50 is on record?
The IC50 was 9.05 µM.

Which IC50 does the source give for O=C(Nc1ccc(S(=O)(=O)N2CCC(Cl)CC2)cc1)c1ccc([N+](=O)[O-])o1 here?
The IC50 was > 80 µM (inactive).

With O=C(Nc1nc2cc(F)cc(F)c2s1)c1ccccn1 as the compound, how does the IC50 read?
The IC50 was 1.05 µM.

Which IC50 does the source give for O=C(Nc1ccc(S(=O)(=O)N2CCCC2)cc1)c1ccc([N+](=O)[O-])o1 here?
Its IC50 is 19.2 µM.

How did the IC50 turn out when O=C(Nc1ccc(S(=O)(=O)C2CCCCC2)cc1)c1ccc([N+](=O)[O-])o1 was run?
The IC50 was 22.1 µM (inactive).

Which IC50 does the source give for CC1(C)CCN(S(=O)(=O)c2ccc(NC(=O)c3ccc([N+](=O)[O-])o3)cc2)CC1 here?
Its IC50 is 18 µM.

How did the IC50 turn out when Cc1cc(C)c2nc(NC(=O)c3ccccn3)sc2c1 was run?
Its IC50 is 3.75 µM.

O=C(Nc1nc2c(F)cc(F)cc2s1)c1ccccn1 was tested. Which IC50 did it give?
Its IC50 is 1.59 µM.

Which IC50 does the source give for CC1CCN(S(=O)(=O)c2ccc(NC(=O)c3ccc([N+](=O)[O-])o3)cc2)CC1 here?
The IC50 was 32.2 µM (inactive).

For CC(C)(C)C1CCN(S(=O)(=O)c2ccc(NC(=O)c3ccc([N+](=O)[O-])o3)cc2)CC1, which IC50 is on record?
Its IC50 is 2.68 µM.

How did the IC50 turn out when O=C(Nc1ccc(S(=O)(=O)N2CCOCC2)cc1)c1ccc([N+](=O)[O-])s1 was run?
Its IC50 is > 80 µM (inactive).

For O=C(Nc1nc2ccc(F)c(F)c2s1)c1ccccn1, which IC50 is on record?
The IC50 was 1.19 µM.

Which IC50 does the source give for O=C(Nc1nc2cc(F)ccc2s1)c1ccccn1 here?
Its IC50 is 1.26 µM.

Which IC50 does the source give for O=C(Nc1nc2ccc(Cl)cc2s1)c1ccccn1 here?
Its IC50 is 1.36 µM.

For O=C(Nc1ccc(S(=O)(=O)N2CCC(O)CC2)cc1)c1ccc([N+](=O)[O-])o1, which IC50 is on record?
The IC50 was 27.9 µM (inactive).

For O=C(Nc1nc2c(Cl)cc(Cl)cc2s1)c1ccccn1, which IC50 is on record?
Its IC50 is 8.77 µM.

Which IC50 does the source give for O=C(Nc1ccc(S(=O)(=O)c2ccccc2)cc1)c1ccc([N+](=O)[O-])o1 here?
Its IC50 is 18.5 µM.

O=C(Nc1ccc(S(=O)(=O)N2CCNCC2)cc1)c1ccc([N+](=O)[O-])o1 was tested. Which IC50 did it give?
Its IC50 is > 80 µM (inactive).

O=C(Nc1ccc(S(=O)(=O)N2CCOCC2)cc1)c1ccc([N+](=O)[O-])o1 was tested. Which IC50 did it give?
The IC50 was 32.3 µM (inactive).

O=C(Nc1nc2ccc(F)cc2s1)c1ccccn1 was tested. Which IC50 did it give?
Its IC50 is 1.99 µM.

Which IC50 does the source give for O=C(Nc1nc2c(F)c(F)ccc2s1)c1ccccn1 here?
The IC50 was 1.35 µM.

How did the IC50 turn out when O=C(Nc1ccc(S(=O)(=O)C2CCOCC2)cc1)c1ccc([N+](=O)[O-])o1 was run?
The IC50 was 37.6 µM (inactive).

Which IC50 does the source give for O=C(Nc1nc2ccc(C(F)(F)F)cc2s1)c1ccccn1 here?
Its IC50 is 0.97 µM.

Which IC50 does the source give for O=C(Nc1nc2c(F)ccc(F)c2s1)c1ccccn1 here?
Its IC50 is 1.06 µM.

O=C(Nc1nc2cccc(F)c2s1)c1ccccn1 was tested. Which IC50 did it give?
Its IC50 is 1.76 µM.
